ERp5 block – ERp5 (human) disulfide isomerase inhibition; Q15084; ERp5 insulin aggregation, absorbance 650 nm, 90 min; inhibition, % at 9.99 µM; 350,000 tested, 0.05% active;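 active = mean replicate inhibition above about 25%, with every replicate also reaching it, limit read from the data, passing the limit was not always enough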
Target sequence (Q15084 whole entry, looked up): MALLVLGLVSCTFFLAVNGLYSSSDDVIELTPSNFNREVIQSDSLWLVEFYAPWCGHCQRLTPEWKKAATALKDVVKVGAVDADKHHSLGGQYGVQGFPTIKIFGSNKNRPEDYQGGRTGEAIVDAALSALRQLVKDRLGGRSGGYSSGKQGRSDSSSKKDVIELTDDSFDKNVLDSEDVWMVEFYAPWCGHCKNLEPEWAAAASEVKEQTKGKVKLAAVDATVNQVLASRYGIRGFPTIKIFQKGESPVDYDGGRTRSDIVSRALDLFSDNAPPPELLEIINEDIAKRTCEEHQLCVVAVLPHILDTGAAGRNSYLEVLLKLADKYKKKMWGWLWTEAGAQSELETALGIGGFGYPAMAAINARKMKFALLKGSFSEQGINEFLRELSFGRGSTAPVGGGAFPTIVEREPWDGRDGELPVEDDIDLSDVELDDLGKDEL
AF4-AF9 inh – MLL-AF4/AF9 protein interaction inhibition. P42568. AlphaScreen, biotin-AF4 peptide binding to FLAG-AF9. inhibition, % at 10 µM. 350,000 tested, 0.47% active;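 active = every replicate reaching a set inhibition limit, whatever the replicate mean, cut at about 25% in these data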;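 note: 0% = plate neutral control median and 100% = total signal loss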
FGF22 binding – FGF22 (human) thermal shift binding; activity (Tm shift, normalised), % at 9.99 µM; Q9HCT0; recombinant FGF22 thermal shift, SYPRO orange fluorescence; percent of sucrose octasulfate shift, DMSO zero; AID 651658; 340,000 tested, 1.5% active;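 active = mean Tm shift, scaled 0 neutral to 100 positive control, at about 1.3% or above, every replicate too, limit read from the data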
Target sequence (Q9HCT0 whole entry, looked up): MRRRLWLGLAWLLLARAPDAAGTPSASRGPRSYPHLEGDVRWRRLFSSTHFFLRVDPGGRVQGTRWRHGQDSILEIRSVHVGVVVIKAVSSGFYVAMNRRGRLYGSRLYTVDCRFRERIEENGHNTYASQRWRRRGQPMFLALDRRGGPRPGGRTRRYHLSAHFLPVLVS
PDI turbidity – PDI (human) enzyme inhibition; P07237; PDI insulin aggregation turbidity, A650, 90 min; inhibition, % at 10 µM; 350,000 tested, 0.052% active; AID 588391;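 active = mean inhibition across replicates of 30% or more, whatever share of single replicates reach that level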
ARNT-TACC3 inh – disruptors of human ARNT/TACC3 interaction | inhibition, % at 9.99 µM | Q9Y6A5 | AlphaScreen His-ARNT PAS-B/GST-TACC3 binding, luminescence; TACC3 fragment carries E629A point mutation | 390,000 tested, 0.66% active;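 active = mean inhibition of replicates at least 50% and at least half of replicates each reaching 50%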;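 note: 0% = complete ARNT plus TACC3 wells and 100% = ARNT alone without TACC3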
FN deposition inh – fibronectin deposition inhibition; 350,000 tested, 0.086% active; AH1F fibroblasts, Alexa488-fibronectin deposition fluorescence, overnight; inhibition, % at 12.6 µM;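 active = mean inhibition across replicates of 30% or more, regardless of how many single replicates reach that level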;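 note: positive control wells lacked labelled fibronectin entirely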
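Test system: AH1F fibroblast monolayer depositing Alexa488-labelled fibronectin into matrix. Input: 10000 cells per well. Technique: fluorescence, ex 485 nm, em 525 nm. Buffer or medium: DMEM plus 2% serum, read in PBS. Timing: 1 h cell adhesion before compound, then overnight fibronectin incubation. Compound: single dose, pinned. Read-out basis: inhibition from reduced deposited-fibronectin fluorescence.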
Starred values were filed as active, the others as inactive; / = not tested or not shown; ! = not active in a repeat. Sampled rows, rich in hits. Any-hit rate of the full collection: about 2.1%.

SMILES	ERp5 block	AF4-AF9 inh	FGF22 binding	PDI turbidity	ARNT-TACC3 inh	FN deposition inh
CS(=O)(=O)Nc1ccc2c(c1)[C@H]1C[C@H](CC(=O)NCc3ccc(Cl)cc3)O[C@H](CO)[C@H]1O2	2	-2	0	/	2	-3
O=C(C[C@H]1C[C@@H]2c3cc(NC(=O)Nc4ccccc4F)ccc3O[C@@H]2[C@H](CO)O1)NCc1ccc(Oc2ccccc2)cc1	11	1	0	/	6	-21
Cc1nc(-c2ccc(NC(=O)c3ccco3)cc2)cs1	5	1	0	2	-3	-3
CCCNC(=O)c1ccc(C2SCC(=O)N2Cc2ccccc2)cc1 (stereo not given)	-8	-1	44*	4	-10	-4
CC(=O)N1CCN(C(C)=O)c2ccccc21	-4	36*	0	3	-4	2
C[C@H]1CN([C@@H](C)CO)C(=O)Cc2cc(NC(=O)Nc3cccc4ccccc34)ccc2O[C@H]1CN(C)Cc1ccc(C(=O)O)cc1	2	-3	0	/	24	0
C[C@H]1CN([C@@H](C)CO)C(=O)c2ccccc2-c2ccccc2CO[C@H]1CN(C)Cc1ccc2c(c1)OCCN2C	-2	34*	0	/	2	-8
CCCCCCCCCCCCCCCC[N+](C)(C)Cc1ccc(F)cc1	-16	5	-1	41*	5	4
Cc1cc(-c2nn(-c3ccccc3F)cc2CN2CCCC(CO)C2)c(C)s1 (stereo not given)	-2	1	43*	-2	0	3
COC(=O)c1ccc(/C=N/NC(=O)C(=O)NCc2ccccc2)cc1	7	-3	43*	-6	9	-2
O=C(COC(=O)c1nc(Cl)ccc1Cl)NNC(=O)c1ccccc1	-3	-2	/	-10	-1	4
COc1ccc(-c2nnn(CC(=O)N(CCCO)C(C(=O)NC3CCCC3)c3ccncc3)n2)cc1 (stereo not given)	-10	-1	0	3	/	4
COC(=O)Cc1[nH]n(-c2nc3ccccc3s2)c(=O)c1C(C)=Nc1ccc(C)cc1	-3	-1	2.5*	4	4	0
C[C@H](CO)N1C[C@H](C)[C@@H](CN(C)C(=O)Nc2ccc3c(c2)OCO3)Oc2ccc(NS(C)(=O)=O)cc2CC1=O	1	-6	0	/	/	/
O=C(Cc1ccncc1)NCC[C@@H]1CC[C@@H](NC(=O)C2CCCCC2)[C@H](CO)O1	12	0	0	/	-4	/
CN(C)CC#Cc1ccc([C@H]2[C@H](CO)N3CCCCN(C(=O)C4CCC4)C[C@@H]23)cc1	1	-1	1	/	-2	/
Cc1noc(C)c1NC(=O)N(C)C[C@H]1Oc2ccc(NC(=O)CCCN(C)C)cc2CC(=O)N([C@@H](C)CO)C[C@@H]1C	-7	31*	0	/	-42	/
COc1ccc(OC)c(-n2c(Cn3c(-c4ccccn4)nc4ccccc43)n[nH]c2=S)c1	-2	-8	44*	-1	-5	-5
O=S(=O)(c1ccc(NC(=S)N/N=C/c2ccc(O)c(O)c2)cc1)N1CCOCC1	2	12	0	0	6	5
C/C(=N/NC(=O)c1cccs1)c1c(C)[nH]n(-c2nc3ccccc3s2)c1=O	5	2	0	-11	47*	-17
Cc1cc2c(cc1C)/C(=N/NC(=O)c1ccccn1)CCC2	1	3	0	0	/	1
COC(=O)c1c(NC(=O)CSc2ccccc2N)sc(C)c1C	5	4	43*	-1	/	-38
O=C(COC(=O)/C=C/c1ccc(F)cc1)NCc1ccco1	-9	2	43*	11	0	3
COCC(=O)Nc1ccc2c(c1)OC[C@H](C)N(C(=O)c1cccnc1)C[C@@H](C)[C@@H](OC)CN(C)C2=O	2	0	0	/	-2	2
Cc1cc(O)c2c(c1O)C(=O)[C@]13C(=C2O)C(=O)[C@@H]2[C@@H](O)[C@H]1[C@@H]1[C@H](O)[C@H]3C(=O)C3=C(O)c4c(O)cc(C)c(O)c4C(=O)[C@]312	/	/	/	/	47*	/
SMILES	ERp5 block	AF4-AF9 inh	FGF22 binding	PDI turbidity	ARNT-TACC3 inh	FN deposition inh
C#CCNC(=O)C1=C[C@H](c2ccc(C#C)cc2)C[C@H](OCCCCO)O1	-8	-2	1	/	/	/
Cc1nnc(SCC(=O)NCc2ccccc2Cl)[nH]c1=O	0	34*	0	21	/	2
O=C1NCCN(Cc2c(F)cccc2Cl)C1CC(=O)N1CCCO1 (stereo not given)	2	-8	0	1	3	5
O=[N+]([O-])c1ccc(O)c(/C=N/Nc2nc3ccccc3[nH]2)c1	4	32*	0	16	83*	11
O=C(CN1CCCC1)OCCCc1ccccc1	-3	-2	44*	6	-6	-3
C[C@H]1CN([C@@H](C)CO)C(=O)Cc2cc(NC(=O)C3CC3)ccc2O[C@H]1CN(C)Cc1ccc(Cl)c(Cl)c1	-1	-3	0	/	46*	/
C[C@H](CO)N1C[C@H](C)[C@H](CN(C)C(=O)C2CCC2)Oc2cc(C#Cc3ccncc3)ccc2S1(=O)=O	-1	1	0	/	2	-14
CC(=O)N(Cc1ccc(F)cc1)C1=C(NCCc2ccccc2)C(=O)c2ccccc2C1=O	/	/	/	-6	-6	42*
C[C@@H]1CN([C@H](C)CO)S(=O)(=O)c2ccc(-c3cccc(F)c3)cc2O[C@@H]1CN(C)C(=O)C1CC1	0	1	0	/	-2	-7
CCN(C(=O)COC(=O)c1ccc2ccccc2n1)c1c(N)n(Cc2ccccc2)c(=O)[nH]c1=O	0	-1	0	-1	/	/
CN(C)CCCN1c2ccc3ccccc3c2Sc2cccc(Cl)c21	1	33*	0	-1	6	-17
O=C(C[C@H]1C=C[C@@H](NC(=O)Nc2ccc(F)cc2)[C@H](CO)O1)NCc1ccccn1	-5	-1	0	/	-3	-7
O=C(NC1CCCCC1c1ccccc1)c1ccccc1 (stereo not given)	7	1	44*	-1	4	0
Cc1nnc2sc(SCC(=O)Nc3ccc(Br)cc3)nn2c1=O	-2	-4	0	-3	74*	7
C[C@@H]1CCCCO[C@@H](CN(C)Cc2ccc3c(c2)OCO3)[C@H](C)CN([C@H](C)CO)C(=O)c2cc(NC(=O)Nc3ccc4c(c3)OCO4)ccc2O1	1	32*	-1	/	20	6
CCOc1ccccc1-n1c(SCC(=O)N2CCCc3ccccc32)nnc1-c1cccnc1	/	/	/	-9	-1	2
Cc1ccccc1S(=O)(=O)N1[C@H](C#N)[C@@H](c2ccc(C#CC3CCCC3)cc2)[C@@H]1CO	3	2	/	/	/	-11
